Screening data deposited in PubChem by The Scripps Research Institute Molecular Screening Center.
Rows were chosen to be rich in hits. Some 1.2% of all compounds tested hit in one or more screens of this group.
procasp3 activ: activators of human procaspase-3 | recombinant procaspase-3 D3A, Ac-DEVD-pNA absorbance 405 nm | activation, % at 8.5 µM | actives 0.11% (n = 330,000) | AID 463141;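 active = activation above the mean of all tested compounds plus 3 SD, cut at about 21% in these data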
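System: Procaspase-3 D3A mutant. Medium: Zinc-free 300 mM NaCl, 50 mM HEPES, 0.01% Triton X-100. Schedule: 1 h preincubation plus 2 h reaction at 25 °C. Measured by: 405 nm absorbance of p-nitroaniline, reads at 0 and 120 min. Read-out: percent activation relative to control range.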
TPT1 inh: inhibitors of Candida albicans tRNA 2'-phosphotransferase TPT1. recombinant caTPT1, FP RNA substrate dephosphorylation. inhibition, % at 5 µM. actives 0.81% (n = 300,000);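 active = inhibition above the mean of all tested compounds plus 3 SD, set per screening campaign, cut at about 24% in these data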
procasp7 counter: activates human procaspase-7, counter-screen for procaspase-3 activators; recombinant procaspase-7, Ac-DEVD-pNA absorbance 405 nm; D23A/D198A/D206A triple mutant, cannot self-cleave; scale: DMSO 0, 5 µM enzyme 100; activation, % at 8.5 µM; actives 0.093% (n = 330,000);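 active = percent activation above the screen-wide mean plus 3 SD, cut at about 25% in these data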
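Replicates: singlicate. Assay system: Procaspase-7 triple mutant (PC-7 D3A). Signal: 405 nm absorbance of p-nitroaniline. Times: 1 h preincubation, 2 h reaction. Buffer or medium: Zinc-free HEPES pH 7.4 with 300 mM NaCl, 0.01% Triton X-100. Also added: DEVD-pNA substrate. Benchmarks: DMSO wells as 0%, DMSO with 5 µM added PC-7 as 100%.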
IDE cell inh: cellular human IDE inhibition | P14735 | HEK cells, FAbetaB cleavage, fluorescence polarization | inhibition, % at 5.59 µM | actives 0.41% (n = 320,000);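 active = percent inhibition above the average of all tested compounds plus 3 SD, set per screening campaign, cut at about 16% in these data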;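 also: IDE supplied by intact live HEK cells; FP after avidin binding of uncleaved biotin substrate so inhibition keeps polarization high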
IDE act: boosts human insulin-degrading enzyme activity in HEK cells. actives 0.073% (n = 340,000). P14735. activation, % at 5.96 µM. AID 493087. FAbeta-B cleavage, fluorescence polarization; 0% vehicle, 100% cell-free pure enzyme wells;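 active = activation above the mean of all tested compounds plus 3 SD, set per screening campaign, cut at about 17% in these data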
IDE cell inh cf: cellular human IDE inhibition, confirmation | shares compounds with IDE cell inh | HEK cells, FAbetaB cleavage, fluorescence polarization | inhibition, % at 5.59 µM | actives 51% (n = 1,200);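 active = mean inhibition across triplicate wells above the cutoff set by the earlier primary insulin-degrading enzyme screen, cut at about 16% in these data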
HEK293 tox: HEK cell cytotoxicity, counter-screen for IDE inhibitors; AID 449730; inhibition, % at 5.59 µM; shares compounds with IDE cell inh; actives 28% (n = 1,200); HEK293 cytotoxicity, ATP luminescence; in the data active = inhibition above about 22%
IDE FP artifact: counter-screen for IDE inhibitors: fluorescent artifacts; shares compounds with IDE cell inh; FP counterscreen for fluorescent artifacts, IDE probe project; IC50, µM; 30 tested, under 10 active; AID 588718; call rule not given here
Of the large screens only hits and unclear results are named; the others gave an inactive call (follow-up assays come after a bar, where shown).

CN(C)c1nc(SCC(=O)Nc2ccc(Cl)c(Cl)c2)nc(N2CCOCC2)n1	IDE cell inh 22.9 | IDE cell inh cf inactive | HEK293 tox 26.9
COc1ccc(OC)c2c1C(=O)C(Cl)=C(Cl)C2=O	IDE cell inh 22 | IDE cell inh cf 18 | HEK293 tox 125
O=C(c1ccccc1)c1ccc(O)cc1O	IDE cell inh 19.0 | IDE cell inh cf 39.7 | HEK293 tox inactive
O=C(COC(=O)c1cccnc1Cl)Nc1nc(-c2ccccc2)cs1	IDE cell inh 26.1 | IDE cell inh cf inactive | HEK293 tox inactive
COc1ccc(OC)c(CCNC(=O)Cn2sc3nc(C)cc(C)c3c2=O)c1	IDE cell inh 20 (no result: IDE act) | IDE cell inh cf inactive | HEK293 tox 125
Cc1ccc(Cl)cc1N1CCN(C(=O)c2ccc3nc[nH]c3c2)CC1	IDE cell inh 19.0 | IDE cell inh cf inactive | HEK293 tox inactive
Cc1ccc(Cl)cc1N1CCN(C(=O)Cn2ncn3cccc3c2=O)CC1	none
COc1ccc(C)cc1Nc1n[n+](-c2ccccc2)c(-c2ccc(OC)c(OC)c2OC)s1	none
CCOCCCNC(=S)N1CCCN(c2nc3cc(C)c(C)cc3cc2C#N)CC1	IDE cell inh 21 | IDE cell inh cf inactive | HEK293 tox inactive
CC1(C)CC(=O)C2=C(C1)N(c1ccccc1)C(=O)C2(O)C(F)(F)F (stereo not drawn)	IDE cell inh 16.1 | IDE cell inh cf inactive | HEK293 tox inactive
CN(CC1COc2ccccc2O1)C(=O)c1ccc(Cl)c(S(=O)(=O)N2CCCCCC2)c1 (stereo not drawn)	none (no result: TPT1 inh)
Cc1ccc(-c2cc(C(=O)Nc3ccc(S(=O)(=O)Nc4ncccn4)cc3)[nH]n2)c(O)c1C	IDE cell inh 31.3 | IDE cell inh cf 20.3 | HEK293 tox inactive
CCCCn1nnc(NC(=O)c2ccc(-c3ccccc3)cc2)n1	IDE cell inh 18 | IDE cell inh cf inactive | HEK293 tox 55
COc1cc(/C=C(\C#N)c2nc3ccccc3[nH]2)ccc1OC(=O)c1ccco1	IDE cell inh 114 | IDE cell inh cf 153 | HEK293 tox inactive
Cc1sc2nc(C)n(/N=C/c3ccccc3)c(=O)c2c1C	IDE cell inh 16 | IDE cell inh cf inactive | HEK293 tox inactive
CC(=O)Nc1ccc(N2C(=O)c3cccc4c(O)ccc(c34)C2=O)cc1	IDE cell inh 95 | IDE cell inh cf 26 | HEK293 tox inactive
O=C(CN1C(=O)NC2(CCCC2)C1=O)NCCc1ccc(F)cc1	none (no result: TPT1 inh)
Cc1cc(C)c2c(N)c(C(=O)NC3CCCC3)sc2n1	none
Cc1ccc(C2C(C(=O)c3cccs3)=C(O)C(=O)N2c2nnc(C)s2)cc1 (stereo not drawn)	none
COCC(C)NCc1ccc(OC)c(Br)c1 (stereo not drawn)	none
Cc1ccc(C2OC(=O)C=C2c2ccccc2)cc1 (stereo not drawn)	none
Cc1onc(-c2c(Cl)cccc2Cl)c1COC(=O)c1ccc(Cl)cc1	none
CCCCOc1ccc(C(=O)Nc2cc(C)c(OCC(=O)N3CCOCC3)c(C)c2)cc1	IDE cell inh 39 | IDE cell inh cf inactive | HEK293 tox 25
CC(=O)Oc1c(-c2ccco2)oc2ccccc2c1=O	IDE cell inh 76.6 | IDE cell inh cf 103.7 | HEK293 tox inactive
CCC(=O)NC(c1ccco1)c1cc(Cl)c2ccccc2c1O (stereo not drawn)	IDE cell inh 16.2 (no result: TPT1 inh) | IDE cell inh cf inactive | HEK293 tox inactive
Cc1cc(C)c2c(=O)n(CC(=O)Nc3ccc(Br)c(C)c3)sc2n1	IDE cell inh 61 | IDE cell inh cf 19 | HEK293 tox inactive
CCCOc1cccc(C2C(C(=O)c3cc4ccccc4o3)=C(O)C(=O)N2c2cc(C)on2)c1 (stereo not drawn)	none
COc1ccc(NC(=O)Nc2c(C)n(C)n(-c3ccccc3)c2=O)c(OC)c1	none
Cc1c(C)n2c(SCC(=O)N3CCCCC3)nnc2[nH]c1=O	none
O=C(COC(=O)/C=C/c1cccc(Cl)c1Cl)Nc1ccc2[nH]c(=O)[nH]c2c1	none (no result: TPT1 inh)
COc1ccccc1Nc1ccc(NC(=O)c2cccc([N+](=O)[O-])c2C)cc1	IDE cell inh 17 | IDE cell inh cf inactive | HEK293 tox 39
CCOc1cc(/C=C2\SC(=S)N(NS(=O)(=O)c3ccc(C)cc3)C2=O)ccc1O	IDE cell inh 35 | IDE cell inh cf 84 | HEK293 tox inactive
Oc1ccc2c(ccc3[nH]cnc32)c1	none
CSCCC(NC(=O)COc1ccccc1)C(=O)N1CCOCC1 (stereo not drawn)	none (no result: TPT1 inh)
COc1ccc(NC(=O)c2ccc(-c3ccccc3)cc2)cc1S(=O)(=O)N1CCOCC1	IDE cell inh 22.2 | IDE cell inh cf 18.6 | HEK293 tox 61.4
COc1cc(/C=C2/SC(=NCc3ccccc3)N(Cc3ccccc3)C2=O)ccc1O	IDE cell inh 37.5 | IDE cell inh cf 56.8 | HEK293 tox inactive
C[C@H](CO)N1C[C@H](C)[C@@H](CN(C)C(=O)NC2CCCCC2)Oc2ccc(NS(C)(=O)=O)cc2C1=O	none (no result: TPT1 inh)
CCc1ccc(N2CC(C(=O)Nc3cccc(S(=O)(=O)N4CCCC4)c3)CC2=O)cc1 (stereo not drawn)	none
Cc1ccc(S(=O)(=O)Nc2ccccc2F)cc1C(=O)NCc1ccco1	none (no result: TPT1 inh)
CCOCCCNCC(=O)Nc1ccc(OC(F)(F)F)cc1	none
O=C(Nc1cccc(C(F)(F)F)c1)c1csc(Cc2cccc(C(F)(F)F)c2)n1	none (no result: procasp3 activ, TPT1 inh, procasp7 counter, IDE cell inh, IDE act) | IDE FP artifact inactive
O=C(O)CN1C(=O)C(=O)N(Cc2ccc(Cl)c(Cl)c2)C1=O	none
CCCC(=O)NC(c1ccco1)c1cc(Cl)c2cccnc2c1O (stereo not drawn)	none
Cc1ccc(-n2sc3ccccc3c2=O)cc1	IDE cell inh 97.2 | IDE cell inh cf 32.4 | HEK293 tox 99.4
Cc1ccc(-n2c(O)c(C=Nc3ccccc3-c3n[nH]c(=S)[nH]c3=O)c3ccccc3c2=O)cc1C	none (no result: procasp3 activ, TPT1 inh, procasp7 counter, IDE cell inh)
O=c1onc(-c2ccccc2)c2ccccc12	IDE cell inh 16.4 | IDE cell inh cf inactive | HEK293 tox inactive
O=C(NCC1CCCO1)c1cccc(S(=O)(=O)Nc2ccc(F)cc2)c1 (stereo not drawn)	none (no result: TPT1 inh)
CCOC(=O)/C(C#N)=C\c1ccc(CC)s1	none
Cc1ccc(S(=O)(=O)N2CCNC(=O)CC2)cc1	none
COc1ccccc1N1CCN(C2CCCN(C(=O)CC(F)(F)F)C2)CC1 (stereo not drawn)	none
CCNc1nc(SCC(=O)Nc2ccc(Cl)c(Cl)c2)nc(N2CCOCC2)n1	none
